From ChEMBL document CHEMBL4368898, “Tridecaptin-inspired antimicrobial peptides with activity against multidrug-resistant Gram-negative bacteria” (Medchemcomm, 2019)
Converted amounts (≈) assume the structure as drawn. Where a SMILES comes first, the peptide text is derived from it. [ ]: non-standard residue; d: D form. The star is where a group is joined. d(aIle) = CC[C@H](C)[C@@H](N)C(=O)O; dOrn = NCCC[C@@H](N)C(=O)O; dDab = NCC[C@@H](N)C(=O)O; Octanoyl = CCCCCCCC(=O)*; Orn = NCCC[C@H](N)C(=O)O; Dab = NCC[C@H](N)C(=O)O

Key:
Format in all cases: functional
Klebsiella pneumoniae [1] = assay: Antimicrobial activity against carbapenemase-producing Klebsiella pneumoniae IMP 170 assessed as inhibition of bacterial growth incubated for 18 hrs by CLSI based serial broth dilution method; conditions: IMP 170, 18 h
Outline: (§1)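 MIC by microbroth dilution, run in duplicate, reported in μg mL−1 to three significant figures. The Gram-negative panel includes environmental isolates from sewage-contaminated water in Lebanon and clinical isolates from patients. Strains are classed by carbapenemase production.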

Enterobacter cloacae = assay: Antimicrobial activity against carbapenemase-producing Enterobacter cloacae […] assessed as inhibition of bacterial growth incubated for 18 hrs by CLSI based serial broth dilution method; outline: as §1
Klebsiella pneumoniae [2] = assay: Antimicrobial activity against carbapenemase-producing Klebsiella pneumoniae IMP 216 assessed as inhibition of bacterial growth incubated for 18 hrs by CLSI based serial broth dilution method; conditions: IMP 216, 18 h; outline: as §1
Klebsiella pneumoniae [3] = assay: Antimicrobial activity against carbapenemase-non-producing Klebsiella pneumoniae assessed as inhibition of bacterial growth incubated for 18 hrs by CLSI based serial broth dilution method; outline: as §1
Acinetobacter baumannii [4] = assay: Antimicrobial activity against carbapenemase-non-producing Acinetobacter baumannii assessed as inhibition of bacterial growth incubated for 18 hrs by CLSI based serial broth dilution method; outline: as §1
Acinetobacter baumannii [5] = assay: Antimicrobial activity against carbapenemase-producing Acinetobacter baumannii ACM 29 assessed as inhibition of bacterial growth incubated for 18 hrs by CLSI based serial broth dilution method; conditions: ACM 29, 18 h; outline: as §1
Klebsiella pneumoniae [6] = assay: Antimicrobial activity against carbapenemase-producing Klebsiella pneumoniae IMP 204 assessed as inhibition of bacterial growth incubated for 18 hrs by CLSI based serial broth dilution method; conditions: IMP 204, 18 h; outline: as §1
Acinetobacter baumannii [7] = assay: Antimicrobial activity against carbapenemase-producing Acinetobacter baumannii ACM 11 assessed as inhibition of bacterial growth incubated for 18 hrs by CLSI based serial broth dilution method; conditions: ACM 11, 18 h; outline: as §1
Klebsiella pneumoniae [8] = assay: Antimicrobial activity against carbapenemase-producing Klebsiella pneumoniae IMP 485 assessed as inhibition of bacterial growth incubated for 18 hrs by CLSI based serial broth dilution method; conditions: IMP 485, 18 h; outline: as §1
Pseudomonas oleovorans = assay: Antimicrobial activity against carbapenemase-non-producing Pseudomonas pseudoalcaligenes assessed as inhibition of bacterial growth incubated for 18 hrs by CLSI based serial broth dilution method; conditions: Ectopseudomonas oleovorans; outline: as §1
Klebsiella pneumoniae [9] = assay: Antimicrobial activity against carbapenemase-producing Klebsiella pneumoniae IMP 177 assessed as inhibition of bacterial growth incubated for 18 hrs by CLSI based serial broth dilution method; conditions: IMP 177, 18 h; outline: as §1

| Structure (SMILES) | MIC (Klebsiella pneumoniae [1]) | MIC (Enterobacter cloacae) | MIC (Klebsiella pneumoniae [2]) | MIC (Klebsiella pneumoniae [3]) | MIC (Acinetobacter baumannii [4]) | MIC (Acinetobacter baumannii [5]) | MIC (Klebsiella pneumoniae [6]) | MIC (Acinetobacter baumannii [7]) | MIC (Klebsiella pneumoniae [8]) | MIC (Pseudomonas oleovorans) | MIC (Klebsiella pneumoniae [9]) |
| --- | --- | --- | --- | --- | --- | --- | --- | --- | --- | --- | --- |
| CCCCCCCC(=O)N[C@@H](C(=O)N[C@H](CCCN)C(=O)NCC(=O)N[C@H](CO)C(=O)N[C@H](Cc1c[nH]c2ccccc12)C(=O)N[C@@H](CO)C(=O)N[C@@H](CCCN)C(=O)N[C@H](CCN)C(=O)N[C@@H](Cc1ccccc1)C(=O)N[C@@H](CCC(=O)O)C(=O)N[C@H](C(=O)N[C@@H](C(=O)N[C@@H](C)C(=O)O)[C@@H](C)CC)C(C)C)C(C)C (Octanoyl-[dV][dOrn]G[dS][dW]S[Orn][dDab]FEV[d(aIle)]A-OH) | 25 µg/mL (≈ 16.1 µM) | 25 µg/mL (≈ 16.1 µM) | 25 µg/mL (≈ 16.1 µM) | 100 µg/mL (≈ 64.6 µM) | 100 µg/mL (≈ 64.6 µM) | 50 µg/mL (≈ 32.3 µM) | 25 µg/mL (≈ 16.1 µM) | 50 µg/mL (≈ 32.3 µM) | 25 µg/mL (≈ 16.1 µM) | 12.5 µg/mL (≈ 8.07 µM) | 25 µg/mL (≈ 16.1 µM) |
| CCCCCCCC(=O)N[C@@H](C(=O)N[C@H](CCN)C(=O)NCC(=O)N[C@H](CO)C(=O)N[C@H](Cc1c[nH]c2ccccc12)C(=O)N[C@@H](CO)C(=O)N[C@@H](CCN)C(=O)N[C@H](CCN)C(=O)N[C@@H](Cc1ccccc1)C(=O)N[C@@H](CCC(=O)O)C(=O)N[C@H](C(=O)N[C@@H](C(=O)N[C@@H](C)C(=O)O)[C@@H](C)CC)C(C)C)C(C)C | 6.25 µg/mL (≈ 4.11 µM) | 3.13 µg/mL (≈ 2.06 µM) | 6.25 µg/mL (≈ 4.11 µM) | 6.25 µg/mL (≈ 4.11 µM) | 12.5 µg/mL (≈ 8.22 µM) | 25 µg/mL (≈ 16.4 µM) | 12.5 µg/mL (≈ 8.22 µM) | 25 µg/mL (≈ 16.4 µM) | 6.25 µg/mL (≈ 4.11 µM) | 50 µg/mL (≈ 32.9 µM) | 6.25 µg/mL (≈ 4.11 µM) |
| CCCCCCCC(=O)N[C@@H](C(=O)N[C@H](CCN)C(=O)NCC(=O)N[C@H](CO)C(=O)N[C@H](Cc1c[nH]c2ccccc12)C(=O)N[C@@H](CO)C(=O)N[C@@H](CCN)C(=O)N[C@H](CCN)C(=O)N[C@@H](Cc1ccccc1)C(=O)N[C@@H](CCC(=O)O)C(=O)N[C@H](C(=O)N[C@@H](C(=O)N[C@@H](C)C(=O)O)C(C)C)C(C)C)C(C)C (Octanoyl-[dV][dDab]G[dS][dW]S[Dab][dDab]FEV[dV]A-OH) | 12.5 µg/mL (≈ 8.3 µM) | 6.25 µg/mL (≈ 4.15 µM) | 12.5 µg/mL (≈ 8.3 µM) | 12.5 µg/mL (≈ 8.3 µM) | 25 µg/mL (≈ 16.6 µM) | 50 µg/mL (≈ 33.2 µM) | 12.5 µg/mL (≈ 8.3 µM) | 100 µg/mL (≈ 66.4 µM) | 12.5 µg/mL (≈ 8.3 µM) | 50 µg/mL (≈ 33.2 µM) | 25 µg/mL (≈ 16.6 µM) |
| CCCCCCCC(=O)N[C@@H](C(=O)N[C@H](CCCN)C(=O)NCC(=O)N[C@H](CO)C(=O)N[C@H](Cc1c[nH]c2ccccc12)C(=O)N[C@@H](CO)C(=O)N[C@@H](CCCN)C(=O)N[C@H](CCCN)C(=O)N[C@@H](Cc1ccccc1)C(=O)N[C@@H](CCC(=O)O)C(=O)N[C@H](C(=O)N[C@@H](C(=O)N[C@@H](C)C(=O)O)C(C)C)C(C)C)C(C)C (Octanoyl-[dV][dOrn]G[dS][dW]S[Orn][dOrn]FEV[dV]A-OH) | 25 µg/mL (≈ 16.1 µM) | 12.5 µg/mL (≈ 8.07 µM) | 12.5 µg/mL (≈ 8.07 µM) | 50 µg/mL (≈ 32.3 µM) | 25 µg/mL (≈ 16.1 µM) | 50 µg/mL (≈ 32.3 µM) | 12.5 µg/mL (≈ 8.07 µM) | 25 µg/mL (≈ 16.1 µM) | 12.5 µg/mL (≈ 8.07 µM) | 6.25 µg/mL (≈ 4.04 µM) | 12.5 µg/mL (≈ 8.07 µM) |

Continued, values first:

| MIC (Klebsiella pneumoniae [1]) | MIC (Enterobacter cloacae) | MIC (Klebsiella pneumoniae [2]) | MIC (Klebsiella pneumoniae [3]) | MIC (Acinetobacter baumannii [4]) | MIC (Acinetobacter baumannii [5]) | MIC (Klebsiella pneumoniae [6]) | MIC (Acinetobacter baumannii [7]) | MIC (Klebsiella pneumoniae [8]) | MIC (Pseudomonas oleovorans) | MIC (Klebsiella pneumoniae [9]) | Structure (SMILES) |
| --- | --- | --- | --- | --- | --- | --- | --- | --- | --- | --- | --- |
| 25 µg/mL (≈ 16 µM) | 6.25 µg/mL (≈ 4 µM) | 6.25 µg/mL (≈ 4 µM) | 12.5 µg/mL (≈ 8 µM) | 12.5 µg/mL (≈ 8 µM) | 50 µg/mL (≈ 32 µM) | 25 µg/mL (≈ 16 µM) | 50 µg/mL (≈ 32 µM) | 25 µg/mL (≈ 16 µM) | 50 µg/mL (≈ 32 µM) | 25 µg/mL (≈ 16 µM) | CCCCCCCC(=O)N[C@@H](C(=O)N[C@H](CCCN)C(=O)NCC(=O)N[C@H](CO)C(=O)N[C@H](Cc1c[nH]c2ccccc12)C(=O)N[C@@H](CO)C(=O)N[C@@H](CCCN)C(=O)N[C@H](CCCN)C(=O)N[C@@H](Cc1ccccc1)C(=O)N[C@@H](CCC(=O)O)C(=O)N[C@H](C(=O)N[C@@H](C(=O)N[C@@H](C)C(=O)O)[C@@H](C)CC)C(C)C)C(C)C (Octanoyl-[dV][dOrn]G[dS][dW]S[Orn][dOrn]FEV[d(aIle)]A-OH) |
| 25 µg/mL (≈ 15.9 µM) | 25 µg/mL (≈ 15.9 µM) | 25 µg/mL (≈ 15.9 µM) | 50 µg/mL (≈ 31.7 µM) | 50 µg/mL (≈ 31.7 µM) | 50 µg/mL (≈ 31.7 µM) | 25 µg/mL (≈ 15.9 µM) | 25 µg/mL (≈ 15.9 µM) | 25 µg/mL (≈ 15.9 µM) | 25 µg/mL (≈ 15.9 µM) | 25 µg/mL (≈ 15.9 µM) | CCCCCCCC(=O)N[C@@H](C(=O)N[C@H](CCCCN)C(=O)NCC(=O)N[C@H](CO)C(=O)N[C@H](Cc1c[nH]c2ccccc12)C(=O)N[C@@H](CO)C(=O)N[C@@H](CCCCN)C(=O)N[C@H](CCN)C(=O)N[C@@H](Cc1ccccc1)C(=O)N[C@@H](CCC(=O)O)C(=O)N[C@H](C(=O)N[C@@H](C(=O)N[C@@H](C)C(=O)O)[C@@H](C)CC)C(C)C)C(C)C (Octanoyl-[dV][dK]G[dS][dW]SK[dDab]FEV[d(aIle)]A-OH) |
| > 100 µg/mL | > 100 µg/mL | > 100 µg/mL | > 100 µg/mL | > 100 µg/mL | > 100 µg/mL | > 100 µg/mL | > 100 µg/mL | > 100 µg/mL | > 100 µg/mL | > 100 µg/mL | CCCCCCCC(=O)N[C@@H](C(=O)N[C@H](CCCCN)C(=O)NCC(=O)N[C@H](CO)C(=O)N[C@H](Cc1c[nH]c2ccccc12)C(=O)N[C@@H](CO)C(=O)N[C@@H](CCCCN)C(=O)N[C@H](CCCCN)C(=O)N[C@@H](Cc1ccccc1)C(=O)N[C@@H](CCC(=O)O)C(=O)N[C@H](C(=O)N[C@@H](C(=O)N[C@@H](C)C(=O)O)C(C)C)C(C)C)C(C)C (HELM PEPTIDE1{[CCCCCCCC(=O)[*:2]].[dV].[dK].G.[dS].[dW].S.K.[dK].F.E.V.[dV].A}$$$$V2.0) |
| 50 µg/mL (≈ 31.2 µM) | 25 µg/mL (≈ 15.6 µM) | 25 µg/mL (≈ 15.6 µM) | 50 µg/mL (≈ 31.2 µM) | 6.25 µg/mL (≈ 3.89 µM) | 25 µg/mL (≈ 15.6 µM) | 50 µg/mL (≈ 31.2 µM) | 25 µg/mL (≈ 15.6 µM) | 25 µg/mL (≈ 15.6 µM) | 100 µg/mL (≈ 62.3 µM) | 25 µg/mL (≈ 15.6 µM) | CCCCCCCC(=O)N[C@@H](C(=O)N[C@H](CCCCN)C(=O)NCC(=O)N[C@H](CO)C(=O)N[C@H](Cc1c[nH]c2ccccc12)C(=O)N[C@@H](CO)C(=O)N[C@@H](CCCCN)C(=O)N[C@H](CCCCN)C(=O)N[C@@H](Cc1ccccc1)C(=O)N[C@@H](CCC(=O)O)C(=O)N[C@H](C(=O)N[C@@H](C(=O)N[C@@H](C)C(=O)O)[C@@H](C)CC)C(C)C)C(C)C (HELM PEPTIDE1{[CCCCCCCC(=O)[*:2]].[dV].[dK].G.[dS].[dW].S.K.[dK].F.E.V.[CC[C@H](C)[C@@H](N[*:1])C(=O)[*:2]].A}$$$$V2.0) |
